Source: PubChem (Broad Institute)
dFosB activator = mouse delta FosB homodimer activation. P13346. purified delta FosB, TAMRA-CDK5 oligo fluorescence polarization; percent of positive-control signal above neutral wells. activation, % at 25 µM. 0.99% of 340,000 active. AID 493131;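 active = mean activation above about 17%, with every replicate also reaching it, limit read from the data, passing the limit was not always enough; inconclusive = only one of the two conditions met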
DYRK1A inh = Dyrk1A (rat) kinase inhibition; Q63470; ADP-Glo luminescence, NFATc1 peptide; inhibition, % at 12.5 µM; 0.43% of 310,000 active; AID 504441;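 note: plate controls were vehicle with enzyme for no effect and no enzyme for full effect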
SR-BI DiI-HDL act = activators of SR-BI mediated HDL lipid uptake. CHO ldlA[mSR-BI] cells, DiI-HDL uptake fluorescence, 3 h; 100 = double the neutral-control signal. activation, % at 12.5 µM. 0.096% of 320,000 active. AID 504775;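 active = mean replicate activation of at least 60% and every replicate at or above 60%; inconclusive = mean or all-replicate condition met, but not both; inactive = mean below 60% and not all replicates reaching 60%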;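 note: 0% = median plate neutral-control signal and 100% = twice that signal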
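Material: SR-BI-overexpressing, LDLR-lacking CHO cells; schedule: compound exposure 3 h, 37 °C; reagent: DiI-labelled HDL at 10 µg/mL final; technique: bottom-read fluorescence, 550/595 nm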
SR-BI HDL uptake = blocks mouse SR-BI lipid uptake from DiI-HDL | ldlA[mSR-BI] CHO cells, DiI-HDL uptake fluorescence, 3 h | inhibition, % at 12.5 µM | 0.96% of 320,000 active | AID 488896;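 active = mean replicate inhibition of at least 70% and a set share of replicates each scoring 70 or more; inconclusive = meets just one of the two criteria; inactive = fails both criteria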;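 note: 0% = median of neutral control wells and 100% = median of positive control wells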
CDK5 inh = inhibitors of human CDK5/p35 kinase; Recombinant CDK5/p35, ADP-Glo luminescence, 60 min; inhibition, % at 10 µM; 0.01% of 330,000 active; AID 488839;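 active = highest replicate inhibition of at least 50% and at least 75% of replicates reaching 50%; inconclusive = only one of the two criteria met; inactive = both criteria failed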;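 note: plate controls were DMSO neutral control for no effect and GW8510 at 10 µM for full effect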
NSD2 inh = inhibitors of human histone methyltransferase NSD2; AID 743445; NSD2 peptide methylation, AlphaScreen, 120 min; O96028; 0.54% of 310,000 active; inhibition, % at 12.5 µM
AlphaScreen art = counter-screen for NSD2 inhibitors: AlphaScreen artifacts; AlphaScreen artifact counterscreen, preloaded methylated H4 peptide; AC35, µM (highest dose often 10 µM), inactives show top-dose activity change, negative = signal loss; shares compounds with NSD2 inh; 9.4% of 1,500 active; call rule not given here
Numbers without * were called inactive; ? = inconclusive; · = no result given. Hits are enriched below; roughly 2.5% of the tested compounds scored in any of these assays. Cut-off read from the data, not from the text of the source, unless noted: active = inhibition above about 50%; inactive = the rest.

SMILES	dFosB activator	DYRK1A inh	SR-BI DiI-HDL act	SR-BI HDL uptake	CDK5 inh	NSD2 inh	AlphaScreen art
CCCCCCNc1c([N+](=O)[O-])cc(C)cc1[N+](=O)[O-]	2	2	-23	23	0	53*	9.9µM*
CCN(C(=S)Nc1cccnc1)c1cccc2ccccc12	-4	-1	-10	10	-2	100*	-6%
CCNC(=O)Cc1ccc(NS(=O)(=O)c2ccc(F)cc2)cc1	-4	3	-3	3	2	109*	-2%
CN(C)CCCC1Sc2ccccc2Sc2ccccc21 (stereo unspecified)	5	·	·	·	-1	22	·
Cc1cc(=O)n2ccccc2c1C#N	-4	11	25	-25	0	1	·
O=C(Nc1ccccc1N1CCCCC1)c1ccc(-c2cc(Cl)ccc2Cl)o1	-4	6	·	·	2	·	·
Cc1ccc(C)c(S(=O)(=O)N2CCCOC2CNC(=O)C(=O)NCc2cccnc2)c1 (stereo unspecified)	0	1	-25	25	-1	58*	2%
CCN(CC)CCCN(Cc1cc2cc(OC)ccc2[nH]c1=O)C(=O)Nc1ccc(F)cc1	-8	-2	10	-10	0	86*	-8%
CCCn1nnc(NC(=O)c2ccco2)n1	-1	12	19	-19	1	·	·
Cc1c(N=NC2=C(O)CC(C)(C)CC2=O)c(=O)n(-c2ccccc2)n1C	-3	0	19	-19	-1	96*	-2%
CCOC(=O)c1ccc(NC(=O)CN2C(=O)NC3(CCC(C)CC3)C2=O)cc1 (stereo unspecified)	?	1	-5	5	0	-1	·
O=C1NC(=S)S/C1=C\c1cc2ccccc2nc1N1CCCCC1	-27	·	48	-48	1	83*	-9%
Cc1cc(C)nc(/N=C(\N)Nc2ccc(SC(F)F)cc2)n1	-6	14	·	·	-5	·	·
COc1ccc(/C=C2\SC(N3CCCCC3)=NC2=O)cc1OC	0	-3	-5	5	2	-2	·
COc1ccc(C(C)NC(=O)c2ccc(Cl)cc2)cc1OC (stereo unspecified)	-2	4	2	-2	·	-2	·
Cc1ccc(Sc2ccc(S(=O)(=O)Nc3ccc(C(=O)O)cc3)cc2)cc1C	-10	2	13	-13	-1	8	·
CN(C)S(=O)(=O)c1cccc(NC(=O)c2ccc(S(=O)(=O)N3CCCC3)cc2)c1	8	-2	-22	22	1	-1	·
CCOC(=O)C1=C(C)N(C)C(=S)NC1c1ccccc1Cl (stereo unspecified)	-2	4	-3	3	0	96*	1%
Cc1cccc(NC(=O)CSCC(=O)NCc2cccc(C(F)(F)F)c2)c1	-13	-2	-18	18	-1	98*	1%
CN(C)S(=O)(=O)c1ccc(NC(=O)CCNC(=O)c2ccco2)cc1	3	-3	6	-6	-3	59*	0%
Cc1ccccc1NC(=O)CN1CCC(C(=O)c2ccc3c(c2)OCCO3)CC1	-13	1	-6	6	-2	56*	-3%
c1ccc(Nc2nc(N3CCCC3)nc(N3CCOCC3)n2)cc1	-3	17	-66	66	-1	·	·
CCOC(=O)C1CCCN(C(=O)c2cc3cc(Br)ccc3oc2=O)C1 (stereo unspecified)	-6	·	-2	2	-1	31	·
CCOC(=O)C1(C#N)C(=O)CSC1=Nc1ccccc1Cl (stereo unspecified)	·	·	·	·	·	3	·
Cc1nc2cc(C(=O)NCc3cccnc3)ccc2n1-c1ccc(F)cc1F	0	36	17	-17	-1	50*	-3%
SMILES	dFosB activator	DYRK1A inh	SR-BI DiI-HDL act	SR-BI HDL uptake	CDK5 inh	NSD2 inh	AlphaScreen art
CC(=O)C1=C(O)C(=O)N(c2ccc(Br)cc2)C1c1ccc(Cl)cc1 (stereo unspecified)	-8	-5	-4	4	0	2	·
CCOc1cccc(C2C(C(=O)c3ccc(C)o3)=C(O)C(=O)N2CCCn2ccnc2)c1 (stereo unspecified)	-13	9	13	-13	-1	0	·
COC(=O)CCCC(=O)NC1CC(C)(C)Cc2c1cnn2-c1ccc(C)cc1 (stereo unspecified)	-6	-1	3	-3	-1	55*	-1%
COc1cccc(OC)c1C1=NC(C)(C)CO1	-1	3	17	-17	8	-2	·
COc1ccc([C@H]2/C=C\CN(C(=O)c3ccc(C)cc3)[C@@H](C)C(=O)N2Cc2ccc(F)cc2)cc1	-5	7	14	-14	0	·	·
CCN(CC)c1ccc(C(=C2C=CC(=[N+](CC)CC)C=C2)c2ccc(N(CC)CC)cc2)cc1	7	31	-89	89*	37	154*	0.43µM*
Cc1ccc(C(=O)NC(=S)c2c(C)cc3ccccn23)cc1	·	·	·	·	·	92*	6.4µM*
O=C1C(Cl)=C(NCCN2CCCCC2)C(=O)c2ccccc21	11	14	-6	6	0	58*	-4%
COC(=O)c1cc(S(=O)(=O)N2CCOCC2)c(Cl)cc1N1CCOCC1	-3	-1	-14	14	0	-1	·
CC(=O)N1CCN(Cc2nc3cc(NC(=O)Cn4nc(C)c5ccccc5c4=O)ccc3n2C)CC1	0	-1	7	-7	0	60*	3%
CCCCn1c(N)c(N(CC(C)C)C(=O)C2CCN(S(=O)(=O)c3ccc(Cl)cc3)CC2)c(=O)[nH]c1=O	14	13	18	-18	-2	-1	·
N#Cc1cccc(NC(=O)COC(=O)c2cc(S(=O)(=O)Nc3ccccc3Cl)ccc2O)c1	2	0	-8	8	-2	4	·
COc1ccccc1OCCOc1ccc(/C=C2\C(=N)N3N=C(S(C)(=O)=O)SC3=NC2=O)cc1	-14	-3	-23	23	2	71*	-7%
Cc1ccc(Nc2nnc(-c3ccc(N4CCOCC4)c([N+](=O)[O-])c3)c3ccccc23)cc1	0	2	-69	69	1	3	·
CCN(CC)CCNC(=O)c1c(C)[nH]c(/C=C2\C(=O)Nc3ccc(F)cc32)c1C	·	·	·	·	·	50*	-14%
COc1cc(C(C)=O)ccc1OCC(O)CN1CCN(c2cc(C)cc(C)c2)CC1 (stereo unspecified)	-6	-3	-8	8	0	3	·
COc1ccc2nc(N3CCCCC3)c(/C=C3\SC(=S)NC3=O)cc2c1	-33	-4	11	-11	0	·	·
CC(=O)Nc1ccc(N(C(=O)CNC(=O)c2ccco2)C(C(=O)NCC2CCCO2)c2ccccc2)cc1 (stereo unspecified)	2	1	1	-1	0	51*	1%
O=Nc1ccc(O)c2ncccc12	3	5	·	·	-1	64*	1%
NC(=O)C1Cc2ccccc2CN1S(=O)(=O)c1ccc(Cl)s1 (stereo unspecified)	1	-3	2	-2	0	89*	-3%
Cc1ccccc1NC(=O)Cn1nc(C(=O)O)c2ccccc2c1=O	-4	4	·	·	-2	1	·
